Measurements collected from several papers.
Protocols differ between the studies behind these lines.
Cell line: HepG2
Observed: cell growth or viability

CN(C)c1ccc(O)c2c1C[C@H]1C[C@H]3[C@H](N(C)C)C(O)=C(C(N)=O)C(=O)[C@@]3(O)C(O)=C1C2=O — IC50 (ATP luminescence; 72 h): > 200 µg/mL
Cc1ccc(-c2cc(-c3ccc(Cl)c(F)c3)c3c(=O)n(C)c(=O)n(C)c3n2)cc1 — IC50 (MTT; 48 h): 38.8 µM
O=C(O)Cc1csc(NC(=O)c2cc3ccccc3[nH]2)n1 — IC50 (MTT; 24 h): 13.9 µM
CN(C)c1cc(NC(=O)Cc2cccnn2)c(O)c2c1C[C@H]1C[C@H]3[C@H](N(C)C)C(O)=C(C(N)=O)C(=O)[C@@]3(O)C(O)=C1C2=O — IC50 (ATP luminescence; 72 h): > 200 µg/mL
COc1ccc(-c2cc(-c3cc(OC)ccc3OC)c3c(=O)n(C)c(=O)n(C)c3n2)cc1 — IC50 (MTT; 48 h): 16.4 µM
CN(C)c1cc(NC(=O)Cc2ccn(C)n2)c(O)c2c1C[C@H]1C[C@H]3[C@H](N(C)C)C(O)=C(C(N)=O)C(=O)[C@@]3(O)C(O)=C1C2=O — IC50 (ATP luminescence; 72 h): > 200 µg/mL
CCCOc1nc(-c2cccc(O)c2)cc(-c2cc3ccccc3nc2N2CCOCC2)c1C#N — IC50 (MTT; 72 h): 0.269 µM
Cc1ccc(-c2cc(-c3ccc(Cl)cc3)c3c(=O)[nH]c(=O)[nH]c3n2)cc1 — IC50 (MTT; 48 h): 8.46 µM
CN(C)c1cc(NC(=O)CCc2cccnc2)c(O)c2c1C[C@H]1C[C@H]3[C@H](N(C)C)C(O)=C(C(N)=O)C(=O)[C@@]3(O)C(O)=C1C2=O — IC50 (ATP luminescence; 72 h): > 200 µg/mL
C[C@H](CCC(=O)O)[C@H]1CC[C@H]2[C@@H]3CC[C@@H]4C[C@H](O)CC[C@]4(C)[C@H]3CC[C@]12C — IC50 (MTT; 72 h): 52 µM
COc1cccc2c1C(=O)c1c(O)c3c(c(O)c1C2=O)C[C@@](O)(C(=O)CO)C[C@@H]3O[C@H]1C[C@H](N)[C@H](O)[C@H](C)O1 — IC50 (MTT; 72 h): 0.355 µM
COc1ccc2nc(N3CCOCC3)c(-c3cc(-c4cccc(O)c4)nc4[nH]nc(N)c34)cc2c1 — IC50 (MTT; 72 h): 0.087 µM
COc1ccc(-c2cc(-c3c(OC)cccc3OC)c3c(=O)[nH]c(=O)[nH]c3n2)cc1 — IC50 (MTT; 48 h): 36.5 µM
COc1ccc(C2CC(c3ccc(Nc4nnc(-c5ccc(Cl)cc5)c5ccccc45)cc3)=NN2)cc1 (centres unmarked) — IC50 (MTT; 72 h): 0.19 µM
CN(C)c1cc(NC(=O)Cc2cncnc2)c(O)c2c1C[C@H]1C[C@H]3[C@H](N(C)C)C(O)=C(C(N)=O)C(=O)[C@@]3(O)C(O)=C1C2=O — IC50 (ATP luminescence; 72 h): 84.8 µg/mL
COc1ccc(-c2cc(-c3ccc(OC)cc3)c3c(=O)[nH]c(=O)[nH]c3n2)cc1 — IC50 (MTT; 48 h): 9.62 µM
CN(C)c1cc(NC(=O)Cc2ccncn2)c(O)c2c1C[C@H]1C[C@H]3[C@H](N(C)C)C(O)=C(C(N)=O)C(=O)[C@@]3(O)C(O)=C1C2=O — IC50 (ATP luminescence; 72 h): > 200 µg/mL
COc1ccc(-c2cc(-c3cc(OC)ccc3OC)c3c(=O)[nH]c(=O)[nH]c3n2)cc1 — IC50 (MTT; 48 h): 13.1 µM
CN(C)c1cc(NC(=O)c2ccccc2)c(O)c2c1C[C@H]1C[C@H]3[C@H](N(C)C)C(O)=C(C(N)=O)C(=O)[C@@]3(O)C(O)=C1C2=O — IC50 (ATP luminescence; 72 h): 21.3 µg/mL
COc1cccc2c1C(=O)c1c(O)c3c(c(O)c1C2=O)C[C@@](O)(C(=O)CO)C[C@@H]3O[C@H]1C[C@H](N)[C@H](O)[C@H](C)O1 — IC50 (MTT; 24 h): 4.5 µM
COc1ccc(-c2cc(-c3c(OC)cccc3OC)c3c(=O)n(C)c(=O)n(C)c3n2)cc1 — IC50 (MTT; 48 h): 10.5 µM
CCOc1nc(-c2cccc(O)c2)cc(-c2cc3ccccc3nc2N2CCOCC2)c1C#N — IC50 (MTT; 72 h): 0.132 µM
COc1ccc2[nH]c(C(=O)Nc3nc(CC(=O)NO)cs3)cc2c1 — IC50 (MTT; 24 h): 13.3 µM
